# Measurements: ChEMBL document CHEMBL5058577, “EUbOPEN Chemogenomics Library 2 (Multiplex)” (2022)
# Tested on: Fibroblast
# Experiment: Multiplex assay against human fibroblast
# Assay type: toxicity, cell-based
# How it was run: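 Imaging took place on a CQ1 microscope at 37°C and 5% CO2 once compound had been added to live cells stained at seeding with Hoechst33342, BioTracker Green Microtubule Cytoskeleton Dye, MitoTracker Red and Annexin V Alexa Fluor 680. CellPathfinder machine-learning gating classed cells as Hoechst high-intensity objects or normal cells, classed normal cells as having healthy, pyknosed or fragmented nuclei, and classed pyknosed cells as mitotic or apoptotic. Tubulin, mitochondrial-mass and membrane-permeability phenotypes are per cents of the healthy-nucleus cells.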
# [1] = 12 h, 1 µM, compound concentration 1 uM, replicate 1
# [2] = 12 h, 1 µM, compound concentration 1 uM, replicate 2
# [3] = 12 h, 10 µM, compound concentration 10 uM, replicate 1
# [4] = 12 h, 10 µM, compound concentration 10 uM, replicate 2
# [5] = 24 h, 1 µM, compound concentration 1 uM, replicate 1
# [6] = 24 h, 1 µM, compound concentration 1 uM, replicate 2
# [7] = 24 h, 10 µM, compound concentration 10 uM, replicate 1
# [8] = 24 h, 10 µM, compound concentration 10 uM, replicate 2
# [9] = 48 h, 1 µM, compound concentration 1 uM, replicate 1
# [10] = 48 h, 1 µM, compound concentration 1 uM, replicate 2
# [11] = 48 h, 10 µM, compound concentration 10 uM, replicate 1
# [12] = 48 h, 10 µM, compound concentration 10 uM, replicate 2
smiles,measurement,setting,value
Nc1nc(CC(=O)Nc2ccc(CCNC[C@H](O)c3ccccc3)cc2)cs1 [MIRABEGRON],Population Apoptotic (%),[1],53%
same,Population Fragmented Nuclei (%),[1],19%
same,Population Healthy Nuclei (%),[1],62%
same,Population Hoechst High Intensity Objects (%),[1],5%
same,Population Membrane Permeable-Phenotype (%),[1],0%
same,Population Mitochondria Different-Phenotype (%),[1],6%
same,Population Mitotic Cells (%),[1],46%
same,Population Normal (%),[1],94%
same,Population Pyknosed Nuclei (%),[1],18%
same,Population Tubulin-Different-Phenotype (%),[1],25%
same,Total Cell Count,[1],164
same,Population Apoptotic (%),[2],31%
same,Population Fragmented Nuclei (%),[2],27%
same,Population Healthy Nuclei (%),[2],52%
same,Population Hoechst High Intensity Objects (%),[2],4%
same,Population Membrane Permeable-Phenotype (%),[2],9%
same,Population Mitochondria Different-Phenotype (%),[2],12%
same,Population Mitotic Cells (%),[2],68%
same,Population Normal (%),[2],95%
same,Population Pyknosed Nuclei (%),[2],19%
same,Population Tubulin-Different-Phenotype (%),[2],46%
same,Total Cell Count,[2],189
same,Population Apoptotic (%),[3],46%
same,Population Fragmented Nuclei (%),[3],15%
same,Population Healthy Nuclei (%),[3],75%
same,Population Hoechst High Intensity Objects (%),[3],3%
same,Population Membrane Permeable-Phenotype (%),[3],0%
same,Population Mitochondria Different-Phenotype (%),[3],4%
same,Population Mitotic Cells (%),[3],53%
same,Population Normal (%),[3],96%
same,Population Pyknosed Nuclei (%),[3],9%
same,Population Tubulin-Different-Phenotype (%),[3],19%
same,Total Cell Count,[3],171
same,Population Apoptotic (%),[4],30%
same,Population Fragmented Nuclei (%),[4],31%
same,Population Healthy Nuclei (%),[4],41%
same,Population Hoechst High Intensity Objects (%),[4],5%
same,Population Membrane Permeable-Phenotype (%),[4],1%
same,Population Mitochondria Different-Phenotype (%),[4],3%
same,Population Mitotic Cells (%),[4],69%
same,Population Normal (%),[4],94%
same,Population Pyknosed Nuclei (%),[4],27%
same,Population Tubulin-Different-Phenotype (%),[4],45%
same,Total Cell Count,[4],137
same,Population Apoptotic (%),[5],59%
same,Population Fragmented Nuclei (%),[5],17%
same,Population Healthy Nuclei (%),[5],64%
same,Population Hoechst High Intensity Objects (%),[5],5%
same,Population Membrane Permeable-Phenotype (%),[5],1%
same,Population Mitochondria Different-Phenotype (%),[5],4%
same,Population Mitotic Cells (%),[5],40%
same,Population Normal (%),[5],94%
same,Population Pyknosed Nuclei (%),[5],18%
same,Population Tubulin-Different-Phenotype (%),[5],28%
same,Total Cell Count,[5],156
same,Population Apoptotic (%),[6],58%
same,Population Fragmented Nuclei (%),[6],27%
same,Population Healthy Nuclei (%),[6],57%
same,Population Membrane Permeable-Phenotype (%),[6],9%
same,Population Mitochondria Different-Phenotype (%),[6],7%
same,Population Mitotic Cells (%),[6],41%
same,Population Pyknosed Nuclei (%),[6],14%
same,Population Tubulin-Different-Phenotype (%),[6],45%
same,Total Cell Count,[6],179
same,Population Apoptotic (%),[7],53%
same,Population Fragmented Nuclei (%),[7],15%
same,Population Healthy Nuclei (%),[7],75%
same,Population Hoechst High Intensity Objects (%),[7],2%
same,Population Membrane Permeable-Phenotype (%),[7],0%
same,Population Mitochondria Different-Phenotype (%),[7],4%
same,Population Mitotic Cells (%),[7],46%
same,Population Normal (%),[7],97%
same,Population Pyknosed Nuclei (%),[7],8%
same,Population Tubulin-Different-Phenotype (%),[7],24%
same,Total Cell Count,[7],181
same,Population Apoptotic (%),[8],55%
same,Population Fragmented Nuclei (%),[8],29%
same,Population Healthy Nuclei (%),[8],48%
same,Population Hoechst High Intensity Objects (%),[8],4%
same,Population Membrane Permeable-Phenotype (%),[8],4%
same,Population Mitochondria Different-Phenotype (%),[8],6%
same,Population Mitotic Cells (%),[8],44%
same,Population Normal (%),[8],95%
same,Population Pyknosed Nuclei (%),[8],21%
same,Population Tubulin-Different-Phenotype (%),[8],44%
same,Total Cell Count,[8],131
same,Population Apoptotic (%),[9],76%
same,Population Fragmented Nuclei (%),[9],23%
same,Population Healthy Nuclei (%),[9],60%
same,Population Hoechst High Intensity Objects (%),[9],7%
same,Population Membrane Permeable-Phenotype (%),[9],2%
same,Population Mitochondria Different-Phenotype (%),[9],6%
same,Population Mitotic Cells (%),[9],23%
same,Population Normal (%),[9],92%
same,Population Pyknosed Nuclei (%),[9],15%
same,Population Tubulin-Different-Phenotype (%),[9],28%
same,Total Cell Count,[9],176
same,Population Apoptotic (%),[10],50%
same,Population Fragmented Nuclei (%),[10],40%
same,Population Healthy Nuclei (%),[10],52%
same,Population Hoechst High Intensity Objects (%),[10],2%
same,Population Membrane Permeable-Phenotype (%),[10],4%
same,Population Mitochondria Different-Phenotype (%),[10],10%
same,Population Mitotic Cells (%),[10],50%
same,Population Normal (%),[10],97%
same,Population Pyknosed Nuclei (%),[10],7%
same,Population Tubulin-Different-Phenotype (%),[10],32%
same,Total Cell Count,[10],195
same,Population Apoptotic (%),[11],64%
same,Population Fragmented Nuclei (%),[11],18%
same,Population Healthy Nuclei (%),[11],74%
same,Population Hoechst High Intensity Objects (%),[11],4%
same,Population Membrane Permeable-Phenotype (%),[11],0%
same,Population Mitochondria Different-Phenotype (%),[11],4%
same,Population Mitotic Cells (%),[11],35%
same,Population Normal (%),[11],95%
same,Population Pyknosed Nuclei (%),[11],7%
same,Population Tubulin-Different-Phenotype (%),[11],21%
same,Total Cell Count,[11],194
same,Population Apoptotic (%),[12],75%
same,Population Fragmented Nuclei (%),[12],39%
same,Population Healthy Nuclei (%),[12],48%
same,Population Hoechst High Intensity Objects (%),[12],3%
same,Population Membrane Permeable-Phenotype (%),[12],6%
same,Population Mitochondria Different-Phenotype (%),[12],6%
same,Population Mitotic Cells (%),[12],25%
same,Population Normal (%),[12],96%
same,Population Pyknosed Nuclei (%),[12],12%
same,Population Tubulin-Different-Phenotype (%),[12],51%
same,Total Cell Count,[12],132
Cc1cc(-c2ccc3c(c2)CC[C@H]3N2CC3(CCN(C(=O)Cc4cn5cc(C)sc5n4)CC3)C2)ncn1 [PF-5190457],Population Apoptotic (%),[1],29%
same,Population Fragmented Nuclei (%),[1],16%
same,Population Healthy Nuclei (%),[1],71%
same,Population Hoechst High Intensity Objects (%),[1],4%
same,Population Membrane Permeable-Phenotype (%),[1],1%
same,Population Mitochondria Different-Phenotype (%),[1],5%
same,Population Mitotic Cells (%),[1],70%
same,Population Normal (%),[1],96%
same,Population Pyknosed Nuclei (%),[1],11%
same,Population Tubulin-Different-Phenotype (%),[1],24%
same,Total Cell Count,[1],150
same,Population Apoptotic (%),[2],30%
same,Population Fragmented Nuclei (%),[2],18%
same,Population Healthy Nuclei (%),[2],46%
same,Population Membrane Permeable-Phenotype (%),[2],9%
same,Population Mitochondria Different-Phenotype (%),[2],0%
same,Population Normal (%),[2],95%
same,Population Pyknosed Nuclei (%),[2],34%
same,Population Tubulin-Different-Phenotype (%),[2],48%
same,Total Cell Count,[2],121
same,Population Apoptotic (%),[3],36%
same,Population Fragmented Nuclei (%),[3],17%
same,Population Healthy Nuclei (%),[3],63%
same,Population Hoechst High Intensity Objects (%),[3],4%
same,Population Membrane Permeable-Phenotype (%),[3],1%
same,Population Mitochondria Different-Phenotype (%),[3],5%
same,Population Mitotic Cells (%),[3],63%
same,Population Normal (%),[3],95%
same,Population Pyknosed Nuclei (%),[3],18%
same,Population Tubulin-Different-Phenotype (%),[3],38%
same,Total Cell Count,[3],186
same,Population Apoptotic (%),[4],45%
same,Population Fragmented Nuclei (%),[4],20%
same,Population Healthy Nuclei (%),[4],55%
same,Population Hoechst High Intensity Objects (%),[4],1%
same,Population Membrane Permeable-Phenotype (%),[4],6%
same,Population Mitochondria Different-Phenotype (%),[4],4%
same,Population Mitotic Cells (%),[4],54%
same,Population Normal (%),[4],98%
same,Population Pyknosed Nuclei (%),[4],24%
same,Population Tubulin-Different-Phenotype (%),[4],56%
same,Total Cell Count,[4],138
same,Population Apoptotic (%),[5],54%
same,Population Fragmented Nuclei (%),[5],19%
same,Population Healthy Nuclei (%),[5],72%
same,Population Hoechst High Intensity Objects (%),[5],2%
same,Population Membrane Permeable-Phenotype (%),[5],1%
same,Population Mitochondria Different-Phenotype (%),[5],4%
same,Population Mitotic Cells (%),[5],45%
same,Population Normal (%),[5],97%
same,Population Pyknosed Nuclei (%),[5],7%
same,Population Tubulin-Different-Phenotype (%),[5],26%
same,Total Cell Count,[5],141
same,Population Apoptotic (%),[6],15%
same,Population Fragmented Nuclei (%),[6],23%
same,Population Healthy Nuclei (%),[6],43%
same,Population Hoechst High Intensity Objects (%),[6],3%
same,Population Membrane Permeable-Phenotype (%),[6],5%
same,Population Mitochondria Different-Phenotype (%),[6],5%
same,Population Mitotic Cells (%),[6],84%
same,Population Normal (%),[6],96%
same,Population Pyknosed Nuclei (%),[6],32%
same,Population Tubulin-Different-Phenotype (%),[6],54%
same,Total Cell Count,[6],126
same,Population Apoptotic (%),[7],44%
same,Population Fragmented Nuclei (%),[7],19%
same,Population Healthy Nuclei (%),[7],64%
same,Population Hoechst High Intensity Objects (%),[7],3%
same,Population Membrane Permeable-Phenotype (%),[7],0%
same,Population Mitochondria Different-Phenotype (%),[7],6%
same,Population Mitotic Cells (%),[7],55%
same,Population Normal (%),[7],96%
same,Population Pyknosed Nuclei (%),[7],16%
same,Population Tubulin-Different-Phenotype (%),[7],37%
same,Total Cell Count,[7],180
same,Population Apoptotic (%),[8],53%
same,Population Fragmented Nuclei (%),[8],25%
same,Population Healthy Nuclei (%),[8],49%
same,Population Hoechst High Intensity Objects (%),[8],5%
same,Population Membrane Permeable-Phenotype (%),[8],1%
same,Population Mitochondria Different-Phenotype (%),[8],7%
same,Population Mitotic Cells (%),[8],46%
same,Population Normal (%),[8],94%
same,Population Pyknosed Nuclei (%),[8],25%
same,Population Tubulin-Different-Phenotype (%),[8],60%
same,Total Cell Count,[8],134
same,Population Apoptotic (%),[9],78%
same,Population Fragmented Nuclei (%),[9],30%
same,Population Healthy Nuclei (%),[9],59%
same,Population Hoechst High Intensity Objects (%),[9],6%
same,Population Membrane Permeable-Phenotype (%),[9],2%
same,Population Mitochondria Different-Phenotype (%),[9],2%
same,Population Mitotic Cells (%),[9],21%
same,Population Normal (%),[9],93%
same,Population Pyknosed Nuclei (%),[9],9%
same,Population Tubulin-Different-Phenotype (%),[9],23%
same,Total Cell Count,[9],157
same,Population Apoptotic (%),[10],34%
same,Population Fragmented Nuclei (%),[10],32%
same,Population Healthy Nuclei (%),[10],47%
same,Population Hoechst High Intensity Objects (%),[10],2%
same,Population Membrane Permeable-Phenotype (%),[10],14%
same,Population Mitochondria Different-Phenotype (%),[10],6%
same,Population Mitotic Cells (%),[10],65%
same,Population Normal (%),[10],97%
same,Population Pyknosed Nuclei (%),[10],20%
same,Population Tubulin-Different-Phenotype (%),[10],68%
same,Total Cell Count,[10],132
same,Population Apoptotic (%),[11],63%
same,Population Fragmented Nuclei (%),[11],22%
same,Population Healthy Nuclei (%),[11],66%
same,Population Hoechst High Intensity Objects (%),[11],6%
same,Population Membrane Permeable-Phenotype (%),[11],0%
same,Population Mitochondria Different-Phenotype (%),[11],12%
same,Population Mitotic Cells (%),[11],36%
same,Population Normal (%),[11],93%
same,Population Pyknosed Nuclei (%),[11],10%
same,Population Tubulin-Different-Phenotype (%),[11],37%
same,Total Cell Count,[11],192
same,Population Apoptotic (%),[12],62%
same,Population Fragmented Nuclei (%),[12],30%
same,Population Healthy Nuclei (%),[12],51%
same,Population Hoechst High Intensity Objects (%),[12],1%
same,Population Membrane Permeable-Phenotype (%),[12],5%
same,Population Mitochondria Different-Phenotype (%),[12],14%
same,Population Mitotic Cells (%),[12],37%
same,Population Normal (%),[12],98%
same,Population Pyknosed Nuclei (%),[12],18%
same,Population Tubulin-Different-Phenotype (%),[12],64%
same,Total Cell Count,[12],135
